Results collected from several papers.
Each line is one published result; the experiments were not run side by side.
Target: Cannabinoid receptor 1 (CNR1, Homo sapiens, UniProt P21554)

CC1(C)C(C(=O)c2cn(CCCCCF)c3ccccc23)C1(C)C — EC50 (GTPγS binding; agonist; radiometric; cell membranes): 159 nM
CC/C(=C(\c1ccc(O)cc1)c1ccc(OCCN(C)C)cc1)c1ccccc1 — Kb (cAMP; antagonist): 1600 nM
CCCCCc1cc(O)c(C/C=C(\C)CCC2OC2(C)C)c(O)c1 (centres unmarked) — Ki (ligand displacement; radioligand; cell membranes): > 10000 nM
C/C(N)=N\C(=N/S(=O)(=O)c1ccc(C(F)(F)F)cc1)N1C[C@H](c2ccccc2)C(c2ccc(Cl)cc2)=N1 — Ki (ligand displacement; radioligand): 1.2 nM
CCOC(=O)C(CC)(CCCSCCOCCOCCNc1ccc([N+](=O)[O-])c2nonc12)NC(=O)c1ccc(C2CC2)c(Cc2ccc(F)cc2)n1 (racemic) — Ki (ligand displacement; radioligand; cell membranes): 383 nM
CCCCC/C=C\C/C=C\C/C=C\C/C=C\CCCC(=O)NCCCl — Ki (ligand displacement; radioligand; cell membranes): 0.74 nM
CCOC(=O)[C@](CC)(CCC[S+]([O-])CCOCCOCCNC(=O)OC(C)(C)C)NC(=O)c1ccc(C2CC2)c(Cc2ccc(F)cc2)n1 (some centres unmarked) — Ki (ligand displacement; radioligand; cell membranes): 326 nM
CCCCCn1nc(C(=O)N[C@H](C(N)=O)C(C)C)c2ccccc21 — EC50 (calcium signal; agonist): 3.63 nM
CCCCCc1cc(O)c2c(c1)OC(C)(C)[C@@H]1CC=C(C)[C@H](O)[C@@H]21 — Ki (ligand displacement; radioligand; cell membranes): 31 nM
CCOC(=O)[C@H](CSC)NC(=O)c1ccc(C2CC2)c(Cc2ccc(F)cc2)n1 — Ki (ligand displacement; radioligand; cell membranes): 19 nM
CCCCCc1cc(O)c(C/C=C(\C)CCC=C(C)C)c(O)c1 — Ki (ligand displacement; radioligand; cell membranes): 3090 nM
CCOC(=O)C(CC)(CCCSCCOCCOCCOCCOCCNC(=O)OC(C)(C)C)NC(=O)c1ccc(C2CC2)c(Cc2ccc(F)cc2)n1 (centres unmarked) — Ki (ligand displacement; radioligand; cell membranes): 731 nM
N#Cc1c(Oc2cccc(OS(=O)(=O)CCCC(F)(F)F)c2)cccc1C(F)(F)F — EC50 (calcium signal; agonist): 519 nM
C=C(C)[C@@H]1CCC(C)=C[C@H]1c1c(O)cc(CCC)cc1O — Ki (ligand displacement; radioligand; cell membranes): 503 nM
